Assay outcomes: PubChem BioAssay, several laboratories
CXCR6 block – CXCR6 receptor inhibitors, primary screen, cell-based, beta-arrestin, luminescence, CHO-K1 PathHunter, 1536-well | C-X-C chemokine receptor type 6 (Homo sapiens), O00574 | inhibition, % at 20 µM | actives 0.36% (n = 360,000); in the data active means inhibition above about 34%, passing the limit was not always enough;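 further: antagonist mode with CXCL16 agonist at 10 nM final; 0% = 10 nM CXCL16 with DMSO and 100% = unstimulated wells without agonist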
HTR2A ag – mouse Htr2a agonists via beta-arrestin recruitment, primary screen, cell-based, luminescence; activation, % at 7.6 µM; 5-hydroxytryptamine receptor 2A (Mus musculus), P35363; CHO-K1 mHTR2A beta-arrestin complementation; percent of 30 µM serotonin response; actives 0.66% (n = 360,000); AID 624169, 2012;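 active means activation above a run cutoff, the mean activation of all tested compounds plus 3 SD, cut at about 14% in these data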;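 further: 0% = plate median of compound wells and 100% = 30 µM serotonin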
APJ agonist – agonists of human apelin receptor APJ, primary screen, CHO-K1 cells, PathHunter beta-arrestin, luminescence; P35414; 0% DMSO wells, 100% apelin; activation, % at 20 µM; actives 0.11% (n = 330,000);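 active means activation more than six SD over the plate average, tested at 20 µM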;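 further: 0% = DMSO alone and 100% = apelin-13 at 10 nM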
Target sequence (P35414 whole entry, looked up): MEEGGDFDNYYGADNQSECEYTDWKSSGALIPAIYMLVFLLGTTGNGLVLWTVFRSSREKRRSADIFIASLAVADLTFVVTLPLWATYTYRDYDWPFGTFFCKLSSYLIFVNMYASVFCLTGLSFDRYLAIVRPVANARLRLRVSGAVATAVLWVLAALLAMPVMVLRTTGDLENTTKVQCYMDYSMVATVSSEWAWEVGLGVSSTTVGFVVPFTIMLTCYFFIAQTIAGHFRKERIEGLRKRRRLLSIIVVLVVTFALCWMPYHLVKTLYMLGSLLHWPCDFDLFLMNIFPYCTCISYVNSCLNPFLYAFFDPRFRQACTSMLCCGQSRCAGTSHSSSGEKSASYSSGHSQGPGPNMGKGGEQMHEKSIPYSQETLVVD
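Assay system: CHO-K1 cells stably expressing ProLink-tagged human APJ and arrestin–beta-gal acceptor. Compound dosing: 20 µM single point, 1% DMSO. Times: 16-18 h seeding, 90 min dark compound exposure, 60 min detection. Detection: beta-gal luminescence. Evaluation: APJ–arrestin association signal. Controls: negative DMSO alone, positive Apelin-13 at 10 nM.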
APJ antag – antagonists of human apelin receptor APJ, primary screen, CHO-K1 cells, beta-arrestin complementation, luminescence; P35414; inhibition, % at 20 µM; actives 0.32% (n = 330,000);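 active means inhibition above about 40% at 20 µM, limit read from the data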;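 further: cells challenged with 10 nM apelin-13 agonist together with compound; plate controls were apelin-13 plus DMSO wells for no effect and DMSO wells lacking apelin-13 for full effect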
CCR6 antagonist – CCR6 receptor antagonists, primary screen, cell-based, CHO-K1, luminescence, beta-arrestin, uHTS | C-C chemokine receptor type 6 (Homo sapiens), P51684 | CHO-K1 CCR6 PathHunter beta-arrestin, CCL20-stimulated | inhibition, % at 20 µM | actives 0.49% (n = 340,000);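 active means compounds whose inhibition of the agonist-driven luminescence signal at 20 µM reaches about 50%, limit read from the data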;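 further: cells stimulated with CCL20 at 14 nM final; plate controls were DMSO with CCL20 for no effect and DMSO without agonist for full effect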
EBI2 block – EBI2 receptor antagonists, beta-arrestin recruitment, primary screen, cell-based, luminescence, 7a,25-OHC stimulation, uHTS; G-protein coupled receptor 183 (Homo sapiens), P32249; 7a,25-OHC stimulated; inhibition, % at 5 µM; actives 0.81% (n = 360,000); AID 651636, 2012; in the data active means inhibition above about 38%;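 further: enzyme fragment complementation signal reports receptor beta-arrestin coupling in cells; 0% = agonist plus DMSO wells and 100% = wells without agonist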
EBI2 antag conf – EBI2 antagonist hit retest, beta-arrestin, confirmation, cell-based, single concentration, luminescence, 7a,25-OHC stimulation; inhibition, % at 5 µM; shares compounds with EBI2 block; actives 29% (n = 2,400); 7a,25-OHC antagonism;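 active means inhibition of at least 50%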
EBI2 agonist – EBI2 agonist activity of antagonist hits, confirmation, counter-screen for EBI2 antagonist project, cell-based, single concentration, agonist mode, luminescence; shares compounds with EBI2 block; EBI2-expressing cells, 60 min; 0% vehicle, 100% 7α,25-dihydroxycholesterol control; activation, % at 5 µM; 2,400 tested, under 10 active;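 active means activation of at least 50%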
bGal cs – E. coli beta-galactosidase enzyme inhibition, confirmation, counter-screen for EBI2 antagonist project, biochemical, luminescence, single concentration. shares compounds with EBI2 block. purified beta-galactosidase, luminescent Galacton Star, 15 min. inhibition, % at 5 µM. actives 1% (n = 2,400). AID 652176, 2013;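 active means replicate-average signal at least 3 plate SD below neutral wells, shown as high inhibition, flagging enzyme-inhibiting false positives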;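 further: 0% = DMSO wells with enzyme and 100% = wells lacking enzyme; higher means stronger loss of beta-gal luminescence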
Numbers without * were called inactive; nt = no result shown. Most compounds without a hit are left out; they make up all but 2.1% or so of the library.

SMILES	CXCR6 block	HTR2A ag	APJ agonist	APJ antag	CCR6 antagonist	EBI2 block	EBI2 antag conf	EBI2 agonist	bGal cs
CC1CN(CC(=O)NCc2ccc(F)cc2)CC(C)O1 (configuration not stated)	-2	-5	-5	18	3	-2	nt	nt	nt
COc1ccc(C2=CC(=O)C[C@H](c3ccc(OC)cc3)C2)cc1	0	-2	-5	1	-3	54*	44	-1	-9
COc1ccc2oc(C(=O)OCC(=O)N(C)C3CCS(=O)(=O)C3)c(C)c2c1 (configuration not stated)	-10	4	-5	-33	-2	-7	nt	nt	nt
CC[C@]12C(=O)N(C)C[C@H]([C@@H]3C(=O)N(C)C(=O)[C@@H]31)N2C(=O)c1ccccc1	-5	6	nt	nt	-7	2	nt	nt	nt
Cc1cc(CN2CCCC(N3CCc4ccccc4C3)C2)cc(C)c1O (configuration not stated)	5	-12	-3	15	15	-11	nt	nt	nt
FC(F)C(F)(F)Oc1cccc(Nc2nccn3c(-c4cccc5cccnc45)cnc23)c1	-5	-4	nt	nt	nt	47*	35	2	4
O=C(CSc1ccc(Cl)cc1)Nc1ccccc1N1CCN(C(=O)c2ccccc2)CC1	4	1	-3	-19	10	76*	67*	-1	9
Cc1ccc(NC(=S)Nc2ccc3cn[nH]c3c2)cc1C	8	3	-2	-8	2	-13	nt	nt	nt
COc1cc(OC)cc(C(=O)N2CCC(C(=O)c3ccc(F)cc3)CC2)c1	-1	-6	-3	11	-5	6	nt	nt	nt
O=C(COc1ccc(F)cc1)N1CCC(c2ccccc2)C1 (configuration not stated)	2	-1	-5	7	-14	57*	27	0	3
CCOC(=O)C1CC(c2ccccc2)=NN1c1ccccc1 (configuration not stated)	3	-2	nt	nt	nt	-5	nt	nt	nt
CCOc1ccc(NC(=S)N(CCc2c(C)[nH]c3ccc(C)cc23)Cc2ccco2)cc1	7	6	-4	8	7	40*	29	0	3
CCC(C)(C)C1CCc2[nH]nc(C(=O)NC3CCCCC3)c2C1 (configuration not stated)	2	1	8	14	7	43*	14	0	-4
Cc1ccc(NS(=O)(=O)c2cc(C(=O)NCCSc3ccc(C)cc3)ccc2C)cc1	8	-3	1	-8	18	44*	11	-2	-8
CC(=O)Nc1cc(-c2ccccc2Cl)cn2c(-c3ccc(S(C)(=O)=O)cc3)cnc12	12	1	nt	nt	nt	55*	25	2	3
O=C(CSc1ccc2c(c1)OCCO2)NCCc1ccc(Cl)cc1Cl	-2	-6	0	-20	4	63*	27	0	-12
CCOC(=O)C1(Cc2cccc(OC)c2)CCCN(Cc2cc(OC)c(O)c(OC)c2)C1 (configuration not stated)	-13	-1	2	-31	-10	82*	58*	-1	-4
COc1ccc([C@H]2CC(=O)C=C(c3ccc(Cl)c(F)c3)C2)cc1	-4	1	-2	15	15	51*	52*	-1	-6
O=C(Nc1ccc2oc(-c3cccnc3)nc2c1)c1ccc(Br)o1	-11	2	5	-13	4	-10	nt	nt	nt
CSCCC(NC(=O)c1ccccc1Br)C(=O)NNC(=O)C1COc2ccccc2O1 (configuration not stated)	1	5	nt	nt	12	1	nt	nt	nt
CNC(=O)c1nc[nH]c1C(=O)NC	-8	0	1	5	1	-3	nt	nt	nt
COc1ccc(NC2=CC(=O)CC(c3ccccc3)C2)cc1 (configuration not stated)	12	-1	-6	-17	5	52*	31	2	13
CC(C)c1ccc2oc(-c3ccc(N)cc3)nc2c1	-11	-1	-2	-14	-7	52*	57*	0	-1
COc1cccc(COC(=O)CSCC(=O)Nc2ccc(C)cc2)c1OC	0	4	nt	nt	nt	-4	nt	nt	nt
Cc1ccc2c(c1)-c1c(cnn1CC(=O)N(Cc1ccco1)C1CCCCC1)CO2	1	-2	1	12	18	47*	29	1	2
SMILES	CXCR6 block	HTR2A ag	APJ agonist	APJ antag	CCR6 antagonist	EBI2 block	EBI2 antag conf	EBI2 agonist	bGal cs
O=C1NC(=Nc2ccccc2)S/C1=C\c1cccnc1	-5	-1	-5	16	-2	45*	51*	-1	-6
COc1ccccc1C1CCN(C(=O)c2ccc(Cl)cc2)CC1	7	-5	0	6	16	88*	70*	2	5
O=[N+]([O-])c1ccccc1N/N=C/c1ccccc1	11	8	-3	12	27	0	nt	nt	nt
Cn1c(SCC(=O)NCc2ccco2)nnc1-c1ccc(S(=O)(=O)N2CCOCC2)cc1	2	-1	-4	7	-1	-6	nt	nt	nt
COc1cccc(NC(=O)C2CCC(CNS(=O)(=O)c3cccs3)CC2)c1 (configuration not stated)	-1	2	-5	14	1	47*	29	1	-15
O=S1(=O)C=C[C@H](COCc2ccccc2)N1	0	4	nt	nt	nt	-15	nt	nt	nt
CC(C)CC(OC(=O)c1ccc(Cl)nc1)C(=O)NC1CCCC1 (configuration not stated)	8	-13	1	-7	19	1	nt	nt	nt
CN(C)c1ccc(NC(=O)c2sc(SCC(=O)Nc3nccs3)nc2N)cc1	-6	5	6	-9	3	52*	33	2	9
O=C(Nc1ccc2ccccc2c1)[C@@H]1C[C@H]1[C@@H](NP(=O)(c1ccccc1)c1ccccc1)c1ccccc1	6	1	-6	11	4	59*	11	-1	-13
N#CCCCc1cn(-c2nc3ccccc3s2)nn1	-4	2	nt	nt	nt	-5	nt	nt	nt
